Consider 8 molecules from ChEMBL document CHEMBL1142901, “Design and synthesis of pyrimido[4,5-b][1,4]benzothiazine derivatives, as potent 15-lipoxygenase inhibitors” (Bioorg Med Chem, 2007).

Data set [1] can be described thus: Inhibition of soybean 15-lipoxygenase. On the set-up: species or system Glycine max. Summed up:
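Soybean 15-lipoxygenase (final 167 U/mL, kept on ice) in 0.2 M borate buffer pH 9.00 with linoleic acid (134 µM) substrate. Activity followed as absorbance increase at 234 nm from 30 to 90 s after enzyme addition. Compounds added in ethanol (final 1%); ethanol-only uninhibited controls measured at regular intervals. IC50 by linear interpolation between points around 50% activity.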

A short description of data set [2]: Partition co-efficient, log P of the compound. The data set is classed as physicochemical. Particulars: octanol/water.

SMILES strings stand for the structures.

One may read the IC50 as the concentration at which inhibition is half-maximal. A low value points to greater potency. One may read the logP as a log measure of how a compound divides between an organic and an aqueous phase. Low readings indicate lower lipophilicity, high ones higher lipophilicity.

As for `Cc1nc(N2CCCCC2)nc2c1Nc1ccccc1S2`, the 50% inhibitory concentration (IC50) in data set [1] is 58 µM. For the same molecule, the logP in data set [2] came to 2.74.
The like results for `CCN1CCN(c2nc(C)c3c(n2)Sc2ccccc2N3)CC1` were, in that order, 34 µM and 2.19.
The like results for `Cc1nc(N2CCN(C)CC2)nc2c1Nc1ccccc1S2` were, in that order, 18 µM and 1.95.
The like results for `Cc1nc(N2CCN(c3ccccc3)CC2)nc2c1Nc1ccccc1S2` were, in that order, above 200 µM and 3.15.
Regarding `Cc1nc(N2CCC(C)CC2)nc2c1Nc1ccccc1S2`, in data set [1], the IC50 amounted to 76 µM. Further, the logP in data set [2] was found to be 2.98.
As for `Cc1nc(N2CCC(O)CC2)nc2c1Nc1ccccc1S2`, in data set [1], the IC50 was above 200 µM. This molecule also yielded a logP in data set [2] of 1.95.
`Cc1nc(N2CCCC2)nc2c1Nc1ccccc1S2` yielded an IC50 in data set [1] of 48 µM. The molecule also gave a logP in data set [2] of 2.49.
The like results for `Cc1nc(N2CCOCC2)nc2c1Nc1ccccc1S2` were, in that order, 53 µM and 1.7.
